The values below come from ChEMBL document CHEMBL1157220, “Isoflavonoids and other compounds from Psorothamnus arborescens with antiprotozoal activities” (J Nat Prod, 2006).

One experiment has as its system PC-3. Nature of the experiment: Cytotoxicity against human PC3 cells. Format: cell-based.
The subject of another experiment is Vero. The experiment can be described thus: Cytotoxicity against african green monkey Vero cells. Format: cell-based. The following applies: Chlorocebus sabaeus.
For experiment [1], the system named is Trypanosoma brucei brucei. The experiment can be described thus: Antitrypanosomal activity against Trypanosoma brucei brucei MITat 1.2 variant 221 after 72 hrs. In kind it is functional, organism-based. An outline of the steps:
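Bloodstream-form parasites grown axenically in HMI-9, seeded late log phase at 10⁵ cells/mL, exposed with or without compound 72 h at 37 °C, humidified 5% CO₂. p-Nitrophenyl phosphate (20 mg/mL solution in 1 M NaOAc pH 5.5, 1% Triton X-100) added, further 6-8 h at 37 °C; acid phosphatase read at 405 nm. IC50 versus untreated control from four-parameter dose-response fit.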

In a further experiment the test system is Leishmania donovani. Nature of the experiment: Antileishmanial activity against Leishmania donovani MHOM/SD/62/IS-CL2D axenic amastigotes after 3 days. Format: functional, organism-based. The following applies: 72 h. An outline of the steps:
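Amastigote-like L. donovani parasites were grown axenically in vitro and exposed to compounds for three days. Viability was read with a tetrazolium dye-based reagent, following a previously described protocol.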

A short description of experiment [2]: Selectivity of IC50 for Trypanosoma brucei brucei MITat 1.2 variant 221 to IC50 for african green monkey Vero cells.

Molecules are shown by their SMILES. Bounds are passed on as bounds.

As to `Oc1ccc2c(c1)OCC1c3cc4c(cc3OC21)OCO4` (racemic), the IC50 in the experiment with PC-3 was more than 250 µM; with Vero it was more than 250 µM; in experiment [1], 130 µM; in the experiment on Leishmania donovani, more than 250 µM.
`Cc1ccc(C(=O)Nc2ccc(S(=O)(=O)O)c3cc(S(=O)(=O)O)cc(S(=O)(=O)O)c23)cc1NC(=O)c1cccc(NC(=O)Nc2cccc(C(=O)Nc3cc(C(=O)Nc4ccc(S(=O)(=O)O)c5cc(S(=O)(=O)O)cc(S(=O)(=O)O)c45)ccc3C)c2)c1` [SURAMIN] had an IC50 in experiment [1] of 0.19 µM.
Consider `CC(C)=CCc1c(-c2coc3cc(O)cc(O)c3c2=O)ccc(O)c1O`, for which the IC50 in the experiment on PC-3 was determined as 12.7 µM; in the experiment with Vero, 37.5 µM; in experiment [1], 12.1 µM; in the experiment on Leishmania donovani, 13 µM.
On to `O=c1c(-c2ccc(O)cc2)coc2cc(O)cc(O)c12` [GENISTEIN], for which the IC50 with Vero stood at 32.9 µM; in experiment [1], 4.2 µM; with Leishmania donovani it was 73 µM.
Take `COc1cc2cc(c1Cl)N(C)C(=O)C[C@H](OC(=O)C(C)C)[C@]1(C)O[C@@H]1[C@H](C)[C@@H]1C[C@@](O)(NC(=O)O1)[C@H](OC)/C=C/C=C(\C)C2` [ANSAMITOCIN P3]: in the experiment on Vero, the IC50 is 0.0012 µM.
As for `C=CC(C)(C)c1cc(OC)c(OC)cc1-c1coc2cc(OC)cc(O)c2c1=O` [TRIMETHYLFREMONTIN], the IC50 in the experiment on PC-3 was 146 µM; in experiment [1], 32.3 µM; in the experiment on Leishmania donovani, more than 250 µM.
On to `O=C(/C=C/c1ccc(O)cc1)c1ccc(O)cc1O` [ISOLIQUIRITIGENIN], for which the IC50 amounted to 46.4 µM with PC-3, 65.6 µM in the experiment on Vero, 32.8 µM in experiment [1] and 20.7 µM in the experiment with Leishmania donovani.
Regarding `COc1ccc(-c2coc3cc(O)ccc3c2=O)cc1O` [CALYCOSIN], the IC50 was determined as 130 µM in the experiment with PC-3, 159 µM in the experiment with Vero, 12.7 µM in experiment [1] and 100 µM in the experiment with Leishmania donovani. Moreover, in experiment [2], the Selectivity ratio was found to be 15.
`COc1ccc(-c2coc3cc(O)ccc3c2=O)cc1` [FORMONONETIN] returned an IC50 in experiment [1] of 90.2 µM.
Turning to `C=CC(C)(C)c1cc(OC(C)=O)c(OC(C)=O)cc1-c1coc2cc(OC(C)=O)cc(OC(C)=O)c2c1=O` [FREMONTIN TETRAACETATE], the IC50 with PC-3 stood at 66.2 µM; in experiment [1], 67.8 µM; in the experiment on Leishmania donovani, 42.7 µM.
Regarding `N=C(N)c1ccc(OCCCCCOc2ccc(C(=N)N)cc2)cc1` [PENTAMIDINE], the IC50 in the experiment with Leishmania donovani is 1.5 µM.
For the compound `COc1ccc2c(C=O)c(-c3cc4c(cc3O)OCO4)oc2c1`, the IC50 (in the experiment with PC-3; in the experiment with Vero; in experiment [1]; in the experiment on Leishmania donovani) was more than 250 µM in each case.
In the case of `CC1(C)CCc2c(-c3coc4cc(O)cc(O)c4c3=O)ccc(O)c2O1`, the values for the IC50 (with PC-3; in experiment [1]; in the experiment on Leishmania donovani) were 107 µM, 57.9 µM and 38.4 µM, respectively.
The like results for `CC1(C)CCc2cc(-c3coc4cc(O)cc(O)c4c3=O)cc(O)c2O1` were, in that order, 79.3 µM, 77 µM and 68.3 µM.
With `CC1(C)CC[C@]2(C(=O)O)CC[C@]3(C)C(=CC[C@@H]4[C@@]5(C)CC[C@H](O)C(C)(C)[C@@H]5CC[C@]43C)[C@@H]2C1` [OLEANOLIC_ACID], the IC50 in the experiment on PC-3 was 211 µM; with Vero, more than 250 µM; in experiment [1], 43.1 µM; in the experiment on Leishmania donovani, more than 250 µM.
In the experiment with PC-3, `COc1cc([C@@H]2c3cc4c(cc3[C@H](O)[C@H]3COC(=O)[C@H]23)OCO4)cc(OC)c1OC` [PODOFILOX] returned an IC50 of 0.0125 µM.
Turning to `O=c1c(-c2ccc(O)cc2)coc2cc(O)ccc12` [DAIDZEIN], the IC50 in experiment [1] is 23.7 µM.
Regarding `COc1ccc(-c2coc3cc(O)cc(O)c3c2=O)cc1` [BIOCHANIN], the IC50 turned out to be 12.3 µM in experiment [1] and 89.9 µM in the experiment with Leishmania donovani.
In the case of `COc1ccc(-c2coc3cc(OC)ccc3c2=O)cc1`, in experiment [1], the IC50 was more than 100 µM.
`O=c1c(-c2ccccc2)coc2cc(O)ccc12` [7-HYDROXY ISOFLAVONE]: the IC50 amounted to 94.2 µM in experiment [1] and 113 µM in the experiment with Leishmania donovani.
As to `O=c1c(-c2ccc(O)c(O)c2)coc2cc(O)ccc12`, the IC50 in the experiment with Vero came to 135 µM; in experiment [1], 7.1 µM.
Turning to `Oc1ccc2c(c1O)OCC1c3cc4c(cc3OC21)OCO4` (racemic), the IC50 in the experiment with PC-3 amounted to 28 µM; in the experiment with Vero, 3.3 µM; in experiment [1], 3.7 µM; in the experiment with Leishmania donovani, 37.3 µM.
The like results for `COc1cc(OC)c2c(=O)c(-c3cc(CC=C(C)C)c(OC)c(OC)c3)coc2c1` were, in that order, 30.9 µM, 44.3 µM, 7.8 µM and 41.4 µM.
Turning to `C=CC(C)(C)c1cc(OC)c(OC)cc1-c1coc2cc(OC)cc(OC)c2c1=O`, the IC50 in the experiment with PC-3 was 134 µM; in experiment [1], 41.7 µM; in the experiment on Leishmania donovani, 86 µM.
Turning to `COc1cc(O)c2c(=O)c(-c3ccc(O)cc3)coc2c1` [PRUNETIN], the IC50 in experiment [1] was 20.2 µM.
In experiment [1], `O=c1cc(-c2ccc(O)cc2)oc2cc(O)cc(O)c12` [APIGENIN] registered an IC50 of 11.9 µM.
For the compound `CC(C)=CCc1cc(-c2coc3cc(O)cc(O)c3c2=O)cc(O)c1O` [GLYCYRRHISOFLAVONE], the IC50 with PC-3 worked out at 62.1 µM; in the experiment on Vero, 52.8 µM; in experiment [1], 33 µM; with Leishmania donovani it was 46.3 µM.

For orientation: IC50 means the concentration needed to halve the response being measured.
